Assay outcomes from PubChem.
APJ ag: agonists of human apelin receptor APJ, primary screen, CHO-K1 cells, PathHunter beta-arrestin, luminescence. 0% DMSO wells, 100% apelin. activation, % at 20 µM. AID 2520, 2010. 330,000 tested, 0.11% active;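 active = activation more than six SD over the plate average, tested at 20 µM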
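Test system – PathHunter CHO-K1 APJ (AGTRL-1) beta-arrestin reporter cells · Input – 1000 cells/well · Compound – single test compound dose, 20 µM final, 1% DMSO · Times – compound stimulation 90 min at 25 °C, detection 60 min · Technique – beta-gal luminescence · Read-out basis – APJ–arrestin association signal · Control set – negative DMSO alone, positive Apelin-13 at 10 nM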
APJ antag: antagonists of human apelin receptor APJ, primary screen, CHO-K1 cells, beta-arrestin complementation, luminescence | inhibition, % at 20 µM | 330,000 tested, 0.32% active | AID 2521, 2010 | P35414;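 active = inhibition above about 40% at 20 µM, limit read from the data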;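 also: cells challenged with 10 nM apelin-13 agonist together with compound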
CCR6 antagonist: CCR6 receptor antagonists, primary screen, cell-based, CHO-K1, luminescence, beta-arrestin, uHTS; C-C chemokine receptor type 6 (Homo sapiens), P51684; CHO-K1 CCR6 PathHunter beta-arrestin, CCL20-stimulated; inhibition, % at 20 µM; 340,000 tested, 0.49% active; AID 493098, 2011;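 active = compounds whose inhibition of the agonist-driven luminescence signal at 20 µM reaches about 50%, limit read from the data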;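 also: cells stimulated with CCL20 at 14 nM final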
Target sequence (P51684 whole entry, looked up): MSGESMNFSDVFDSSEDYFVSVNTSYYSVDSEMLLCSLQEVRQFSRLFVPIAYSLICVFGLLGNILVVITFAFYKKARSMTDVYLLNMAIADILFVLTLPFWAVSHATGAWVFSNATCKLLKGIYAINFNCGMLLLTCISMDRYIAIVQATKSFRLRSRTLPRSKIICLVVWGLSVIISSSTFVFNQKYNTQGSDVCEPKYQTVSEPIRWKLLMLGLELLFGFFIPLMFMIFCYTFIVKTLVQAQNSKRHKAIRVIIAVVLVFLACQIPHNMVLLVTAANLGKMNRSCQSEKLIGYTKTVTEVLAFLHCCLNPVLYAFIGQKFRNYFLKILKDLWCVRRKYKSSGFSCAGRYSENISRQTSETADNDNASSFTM
EBI2 block: EBI2 receptor antagonists, beta-arrestin recruitment, primary screen, cell-based, luminescence, 7a,25-OHC stimulation, uHTS | 7a,25-OHC stimulated | inhibition, % at 5 µM | 360,000 tested, 0.81% active | AID 651636, 2012; in the data active = inhibition above about 38%;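 also: enzyme fragment complementation signal reports receptor beta-arrestin coupling in cells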
CXCR6 inh: CXCR6 receptor inhibitors, primary screen, cell-based, beta-arrestin, luminescence, CHO-K1 PathHunter, 1536-well; C-X-C chemokine receptor type 6 (Homo sapiens), O00574; inhibition, % at 20 µM; 360,000 tested, 0.36% active; AID 602244, 2012; in the data active = inhibition above about 34%, passing the limit was not always enough;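 also: antagonist mode with CXCL16 agonist at 10 nM final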
EBI2 conf: EBI2 antagonist hit retest, beta-arrestin, confirmation, cell-based, single concentration, luminescence, 7a,25-OHC stimulation. shares compounds with EBI2 block. 7a,25-OHC antagonism. inhibition, % at 5 µM. 2,400 tested, 29% active. AID 651997, 2013;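 active = inhibition of at least 50%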
EBI2 agonist: EBI2 agonist activity of antagonist hits, confirmation, counter-screen for EBI2 antagonist project, cell-based, single concentration, agonist mode, luminescence. shares compounds with EBI2 block. EBI2-expressing cells, 60 min; 0% vehicle, 100% 7α,25-dihydroxycholesterol control. activation, % at 5 µM. 2,400 tested, under 10 active. AID 652000, 2013;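 active = activation of at least 50%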
bGal counter: E. coli beta-galactosidase enzyme inhibition, confirmation, counter-screen for EBI2 antagonist project, biochemical, luminescence, single concentration; 2,400 tested, 1% active; shares compounds with EBI2 block; purified beta-galactosidase, luminescent Galacton Star, 15 min; inhibition, % at 5 µM;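 active = replicate-average signal at least 3 plate SD below neutral wells, shown as high inhibition, flagging enzyme-inhibiting false positives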;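 also: higher means stronger loss of beta-gal luminescence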
Each line names hits and unclear results; the compound was inactive in the other large screens (follow-up assays come after a bar, where shown). This is a sample that favours compounds with a hit; in the whole collection about 1.5% have one here.

COCCCn1c(SC(C)C(=O)NC2CC2)nc2ccccc2c1=O (centres undefined)	none
Cc1ccc(N=Nc2c(N)[nH]n3c(=O)cc(C)nc23)cc1	none (no result: APJ ag, APJ antag)
O=S(=O)(c1cccs1)N1CCN(CCOc2ccc(Cl)cc2)CC1	EBI2 block 64 | EBI2 conf inactive | EBI2 agonist inactive | bGal counter inactive
COC(=O)c1cc(=O)n(Cc2ccc3c(c2)OCO3)c(=Nc2ccc(F)cc2)s1	EBI2 block 66 | EBI2 conf inactive | EBI2 agonist inactive | bGal counter inactive
Cc1ccc(CNC(=O)c2cc(=O)c3cc(C)ccc3o2)cc1	none
CN(CC(=O)Nc1ccccc1C(F)(F)F)C(=O)C1CCN(S(=O)(=O)c2ccc3c(c2)OCCO3)CC1	none
COc1cccc(OCC(O)CN2CCC(CN3C(=O)c4cccc5cccc(c45)C3=O)CC2)c1 (centres undefined)	none
CC(C)C[C@H]1CNC(=S)N1C[C@H]1CCCN1C[C@H](CC(C)C)N1C[C@H](Cc2ccc(O)cc2)N(CC2CCCCC2)C1=S	EBI2 block 61 (no result: APJ ag, APJ antag, CCR6 antagonist) | EBI2 conf inactive | EBI2 agonist inactive | bGal counter inactive
CCCN(CCC)C(=O)C1CCN(c2ccc(S(=O)(=O)N3CCOCC3)cc2[N+](=O)[O-])CC1	EBI2 block 62 | EBI2 conf inactive | EBI2 agonist inactive | bGal counter inactive
CCCSc1cc(NCCOC(C)=O)c([N+](=O)[O-])c2nonc12	none
C[C@@H]1CN([C@@H](C)CO)C(=O)CCCn2nncc2CO[C@@H]1CN(C)S(=O)(=O)c1cccc(F)c1	EBI2 block 64 (no result: APJ ag, APJ antag, CCR6 antagonist) | EBI2 conf inactive | EBI2 agonist inactive | bGal counter inactive
CN(C)C(=O)c1ccc(N=Nc2c(O)c3ccccc3[nH]c2=O)cc1	none (no result: APJ ag, APJ antag)
O=C1CC/C=C\C[C@@H](CC(=O)N(CCO)Cc2ccccc2)C(=O)NC[C@@H](c2ccccc2)O1	none
O=C(CNC(=S)NC(=O)c1ccc(F)cc1)c1ccccc1	none
CSCc1ccc(C(=O)NC(C)c2cnn(-c3ccccn3)c2C)o1 (centres undefined)	none
O=C(NC(c1ccc(F)cc1)c1ccc2ccccc2n1)C1CCN(CCOc2ccc(F)cc2)CC1 (centres undefined)	none (no result: APJ ag, APJ antag, CCR6 antagonist)
O=C(N/N=C/c1ccc(-c2ccccc2Cl)o1)c1ccccc1	none
Cc1cc(OCC(=O)N(C)Cc2ccccc2)cc(C)c1Cl	EBI2 block 87 | EBI2 conf 65 | EBI2 agonist inactive | bGal counter inactive
O=C(COc1ccc(Br)cc1)c1ccc2c(c1)CCCC2	EBI2 block 75 | EBI2 conf inactive | EBI2 agonist inactive | bGal counter inactive
O=C(/C=C/c1ccc(Cl)cc1)NCCc1ccccc1	EBI2 block 54 | EBI2 conf inactive | EBI2 agonist inactive | bGal counter inactive
O=C(N/N=C/c1ccc(Cl)cc1Cl)c1cccc(F)c1	EBI2 block 45 | EBI2 conf inactive | EBI2 agonist inactive | bGal counter inactive
CCN(CC)C(=O)[C@H]1C[C@H](CC(=O)NCc2ccco2)C(=O)N2CCc3c([nH]c4cc(CCC(=O)N(C)C)ccc34)[C@]12C	none (no result: APJ ag, APJ antag)
CN1CCN(c2ncnc3c2ncn3[C@H]2CN(Cc3ccc(C(=O)O)cc3)C[C@@H](CO)O2)CC1	none (no result: APJ ag, APJ antag, CCR6 antagonist)
COc1cc(/C=C2\N=C(C)OC2=O)cc(OC)c1OC	none
COc1cccc(C(=O)N2CCC2(C)C(=O)O)c1 (centres undefined)	none (no result: APJ ag, APJ antag, CCR6 antagonist)
COc1ccc(C(C)=O)cc1CC(=O)Nc1cccc(S(=O)(=O)N2CCOCC2)c1	none
COCCN(CCOC)C(=O)C1CCN(c2ccc(S(=O)(=O)N3CCOCC3)cc2[N+](=O)[O-])CC1	none
CC(=O)Nc1nc(C)c(-c2csc(Nc3cccc([N+](=O)[O-])c3)n2)s1	none
Cc1ccc2[nH]c3c(c2c1)CN(C(=O)CN1c2ccc(F)cc2CCC1C)CC3 (centres undefined)	EBI2 block 46 | EBI2 conf inactive | EBI2 agonist inactive | bGal counter inactive
COc1ccc(CCC(=O)N2CCN(S(=O)(=O)c3ccc(OC)c([N+](=O)[O-])c3)CC2)cc1	EBI2 block 54 (no result: APJ ag, APJ antag, CCR6 antagonist) | EBI2 conf inactive | EBI2 agonist inactive | bGal counter inactive
CC(C)c1ccc(N2C(=O)CC(Sc3ncn[nH]3)C2=O)cc1 (centres undefined)	none
Cc1nc(CS(=O)(=O)c2ccccc2)cc(Sc2ccc(Cl)cc2Cl)n1	EBI2 block 75 | EBI2 conf 53 | EBI2 agonist inactive | bGal counter inactive
COc1ccc(CNC(=O)C2CCN(C(=O)c3ccc(-c4ccccc4)cc3)CC2)cc1	EBI2 block 68 | EBI2 conf inactive | EBI2 agonist inactive | bGal counter inactive
Cc1ccccc1CN1CCN(C(=O)CC(C)C)CC1	none
CC1(C)C2CCC1(C)C(NC(=O)/C=C/c1ccccc1)C2 (centres undefined)	EBI2 block 46 | EBI2 conf inactive | EBI2 agonist inactive | bGal counter inactive
CC(C)CCCCCCCCCCCCC(=O)NCC(=O)NC1C(O)C(O)C(Nc2ncnc3nc[nH]c23)OC1C(O)CO (centres undefined)	none (no result: APJ ag, APJ antag)
COCCN(C(=O)c1cc(Cl)nc2ccccc12)c1c(N)n(Cc2ccccc2)c(=O)[nH]c1=O	none
